The structures appear in SMILES notation.

Sequence of Substance-P receptor (Homo sapiens, UniProt P25103, Q165A) (P25103 whole entry Q165A): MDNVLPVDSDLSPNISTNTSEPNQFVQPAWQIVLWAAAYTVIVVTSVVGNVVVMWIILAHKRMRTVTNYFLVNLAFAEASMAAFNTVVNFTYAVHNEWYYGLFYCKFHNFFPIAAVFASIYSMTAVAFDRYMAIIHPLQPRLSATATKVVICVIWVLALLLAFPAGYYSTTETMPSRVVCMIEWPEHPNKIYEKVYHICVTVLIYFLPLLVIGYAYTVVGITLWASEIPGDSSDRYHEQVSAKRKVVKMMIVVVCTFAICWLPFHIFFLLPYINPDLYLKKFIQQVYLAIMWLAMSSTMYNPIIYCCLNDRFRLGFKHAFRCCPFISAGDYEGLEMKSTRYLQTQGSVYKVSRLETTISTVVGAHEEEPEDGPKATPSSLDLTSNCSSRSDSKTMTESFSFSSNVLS

The subject of the first test is Mustela putorius furo. Briefly: Effect on heart rate of substance P antagonist was determined as change heart rate in the anesthetized ferret at 3 mg/Kg intravenous bolus. It is filed as functional.
Details: not given
The essentials: (§1)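 Ferrets anesthetized with sodium pentobarbitone (40 mg/kg ip), maintained with sodium barbitalone (300 mg/kg ip); tracheal cannula with artificial ventilation on room air; femoral artery cannulated for recording, femoral vein for dosing. Rising cumulative iv bolus doses, in distilled water (1 mL/kg) or poly(ethylene glycol) (0.5 mL/kg), with matched vehicle controls. Change in heart rate, mean ± SD of at least three determinations.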
Regarding `O=C(CCc1cc(C(F)(F)F)cc(C(F)(F)F)c1)[C@H](Cc1c[nH]c2ccccc12)NC(=O)C12CCN(CC1)CC2`, the “Change in heart rate” value is given as 1.

In the case of `COc1ccccc1CN[C@H]1C2CCN(CC2)[C@H]1C(c1ccccc1)c1ccccc1` [CP-96345], the “Change in heart rate” value turned out to be 65.

In the next test the target is T1, Substance-P receptor (Homo sapiens, UniProt P25103). Briefly: Binding affinity against human Tachykinin receptor 1 expressed in CHO cells was measured by its ability to displace [125I]- Tyr-8 substance P. It is filed as cell-based.
T1 sequence (P25103 whole entry): as the sequence (P25103 whole entry Q165A) above, with A165Q counted along it
Details: not given
`CN(C)CCCCC(=O)N[C@@H](Cc1c[nH]c2ccccc12)C(=O)CCc1cc(C(F)(F)F)cc(C(F)(F)F)c1`: the IC50 came to 0.6 nM.

For the compound `O=C(CN1CCOCC1)N[C@@H](Cc1c[nH]c2ccccc12)C(=O)CCc1cc(C(F)(F)F)cc(C(F)(F)F)c1`, the IC50 is 3.5 nM.

Compound `O=C(Cc1ccncc1)N[C@@H](Cc1c[nH]c2ccccc12)C(=O)CCc1cc(C(F)(F)F)cc(C(F)(F)F)c1` returned an IC50 of 0.5 nM. Against the preceding compound, the IC50 is about 7-fold lower.

In turn, `O=C(Cc1cnc[nH]1)N[C@@H](Cc1c[nH]c2ccccc12)C(=O)CCc1cc(C(F)(F)F)cc(C(F)(F)F)c1` returned an IC50 of 3.8 nM.

In the case of `O=C(CCN1CCCCC1)N[C@@H](Cc1c[nH]c2ccccc12)C(=O)CCc1cc(C(F)(F)F)cc(C(F)(F)F)c1`, the IC50 amounted to 0.6 nM.

The compound `O=C(CCc1cc(C(F)(F)F)cc(C(F)(F)F)c1)[C@H](Cc1c[nH]c2ccccc12)NC(=O)C12CCN(CC1)CC2` yielded a 50% inhibitory concentration (IC50) of 0.9 nM. Compared with the last compound, the IC50 is about 1.5-fold higher.

The compound `O=C(CCc1ccncc1)N[C@@H](Cc1c[nH]c2ccccc12)C(=O)CCc1cc(C(F)(F)F)cc(C(F)(F)F)c1` had an IC50 of 0.47 nM.

`O=C(CCCN1CCCC1)N[C@@H](Cc1c[nH]c2ccccc12)C(=O)CCc1cc(C(F)(F)F)cc(C(F)(F)F)c1` had an IC50 of 0.3 nM.

On to `CC(=O)N[C@H](COCc1cc(C)cc(C)c1)Cc1c[nH]c2ccccc12`, for which the IC50 was 767 nM.

For `Cc1cc(C)cc(CN(C)C(=O)[C@H](Cc2c[nH]c3ccccc23)NC(=O)c2ccccc2)c1`, the IC50 stood at 1030 nM.

The compound `CN(C)CCCC(=O)N[C@@H](Cc1c[nH]c2ccccc12)C(=O)CCc1cc(C(F)(F)F)cc(C(F)(F)F)c1` had an IC50 of 0.7 nM. This IC50 lies about 1500-fold lower than the previous one.

`FC(F)(F)c1cccc(CO[C@H]2C3CCN(CC3)[C@H]2C(c2ccccc2)c2ccccc2)c1` had an IC50 of 53 nM.

Regarding `O=C(CCCN1CCOCC1)N[C@@H](Cc1c[nH]c2ccccc12)C(=O)CCc1cc(C(F)(F)F)cc(C(F)(F)F)c1`, the IC50 is 0.17 nM. Compared with the last compound, the IC50 is about 310-fold lower.

On to `O=C(CCC1CCNCC1)N[C@@H](Cc1c[nH]c2ccccc12)C(=O)CCc1cc(C(F)(F)F)cc(C(F)(F)F)c1`, for which the IC50 was 0.37 nM.

The next test has as its system Mustela putorius furo. Kind of test: Maximum change in the mean arterial blood pressure in the anesthetized ferret of substane P at 1 mg/Kg intravenous bolus. It is filed as functional.
Details: not given
In short, it runs like this: (§2)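 Pentobarbitone-induced (40 mg/kg ip), barbitalone-maintained (300 mg/kg ip) ferret anesthesia; trachea cannulated, ventilated with room air; blood pressure recorded via femoral artery, compounds given via femoral vein as rising cumulative iv boluses in distilled water (1 mL/kg) or poly(ethylene glycol) (0.5 mL/kg), matched vehicle controls. Maximum change in mean arterial pressure, mean ± SD, at least three determinations.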
On to `COc1ccccc1CN[C@H]1C2CCN(CC2)[C@H]1C(c1ccccc1)c1ccccc1` [CP-96345], for which the MABP came to 46.

A further test addresses Substance-P receptor (Homo sapiens, UniProt P25103, Q165A). Kind of test: Binding affinity against Gln165Ala mutant type human Tachykinin receptor 1 expressed in CHO cells was measured by its ability to displace [125I]- Tyr-8 substance P. It is filed as cell-based.
Details: not given
Take `O=C(CN1CCOCC1)N[C@@H](Cc1c[nH]c2ccccc12)C(=O)CCc1cc(C(F)(F)F)cc(C(F)(F)F)c1`: the IC50 amounted to 4 nM.

`O=C(Cc1ccncc1)N[C@@H](Cc1c[nH]c2ccccc12)C(=O)CCc1cc(C(F)(F)F)cc(C(F)(F)F)c1`: the IC50 amounted to 10 nM.

For the compound `O=C(CCc1cc(C(F)(F)F)cc(C(F)(F)F)c1)[C@H](Cc1c[nH]c2ccccc12)NC(=O)C12CCN(CC1)CC2`, the IC50 amounted to 8 nM. This IC50 and that of the compound before are within 1.5-fold of each other.

As to `FC(F)(F)c1cccc(CO[C@H]2C3CCN(CC3)[C@H]2C(c2ccccc2)c2ccccc2)c1`, the IC50 came out at 2100 nM.

Compound `O=C(CCCN1CCOCC1)N[C@@H](Cc1c[nH]c2ccccc12)C(=O)CCc1cc(C(F)(F)F)cc(C(F)(F)F)c1` showed an IC50 of 1.4 nM.

The next test relates to Mustela putorius furo. Briefly: Maximum change in the mean arterial blood pressure in the anesthetized ferret of substance P at 0.1 mg/Kg intravenous bolus. It is filed as functional.
Details: not given
In short, it runs like this:
as §2
As for `O=C(CCc1cc(C(F)(F)F)cc(C(F)(F)F)c1)[C@H](Cc1c[nH]c2ccccc12)NC(=O)C12CCN(CC1)CC2`, the MABP amounted to 2.

The compound `COc1ccccc1CN[C@H]1CCCN[C@H]1c1ccccc1` [CP-99994] had an MABP of 10.

A further test deals with Mustela putorius furo. Kind of test: Maximum change in the mean arterial blood pressure in the anesthetized ferret of substane P at 0.3 mg/Kg intravenous bolus.
Details: not given
In kind it is functional. In short, it runs like this: as §2
As to `COc1ccccc1CN[C@H]1C2CCN(CC2)[C@H]1C(c1ccccc1)c1ccccc1` [CP-96345], the MABP is 21.

The target of another test is T1, Substance-P receptor. Briefly: Binding affinity against wild type human Tachykinin receptor 1 expressed in CHO cells was measured by its ability to displace [125I]- Tyr-8 substance P. In kind it is cell-based.
Details: not given
As to `O=C(CN1CCOCC1)N[C@@H](Cc1c[nH]c2ccccc12)C(=O)CCc1cc(C(F)(F)F)cc(C(F)(F)F)c1`, the IC50 was determined as 2 nM.

Compound `O=C(Cc1ccncc1)N[C@@H](Cc1c[nH]c2ccccc12)C(=O)CCc1cc(C(F)(F)F)cc(C(F)(F)F)c1` showed an IC50 of 0.4 nM. This IC50 is about 5-fold lower than that of the compound before.

Consider `O=C(CCc1cc(C(F)(F)F)cc(C(F)(F)F)c1)[C@H](Cc1c[nH]c2ccccc12)NC(=O)C12CCN(CC1)CC2`, for which the half-maximal inhibitory concentration (IC50) turned out to be 1 nM.

Turning to `FC(F)(F)c1cccc(CO[C@H]2C3CCN(CC3)[C@H]2C(c2ccccc2)c2ccccc2)c1`, the IC50 turned out to be 53 nM.

The compound `O=C(CCCN1CCOCC1)N[C@@H](Cc1c[nH]c2ccccc12)C(=O)CCc1cc(C(F)(F)F)cc(C(F)(F)F)c1` had an IC50 of 0.24 nM. Against the preceding compound, the IC50 is about 220-fold lower.

The subject of a further test is Mustela putorius furo. Kind of test: Effect on heart rate of substance P antagonist was determined as change heart rate in the anesthetized ferret at 0.3 mg/Kg intravenous bolus. It is filed as functional.
Details: not given
In short, it runs like this: as §1
For `O=C(CCc1cc(C(F)(F)F)cc(C(F)(F)F)c1)[C@H](Cc1c[nH]c2ccccc12)NC(=O)C12CCN(CC1)CC2`, the “Change in heart rate” value was 2.

As to `COc1ccccc1CN[C@H]1C2CCN(CC2)[C@H]1C(c1ccccc1)c1ccccc1` [CP-96345], the “Change in heart rate” value is recorded as 13.

A further test has as its system Mustela putorius furo. Kind of test: Effect on heart rate of substance P antagonist was determined as change heart rate in the anesthetized ferret at 0.1 mg/Kg intravenous bolus. It is filed as functional.
Details: not given
In short, it runs like this:
as §1
As for `O=C(CCc1cc(C(F)(F)F)cc(C(F)(F)F)c1)[C@H](Cc1c[nH]c2ccccc12)NC(=O)C12CCN(CC1)CC2`, the “Change in heart rate” value is listed as 3.

Take `COc1ccccc1CN[C@H]1C2CCN(CC2)[C@H]1C(c1ccccc1)c1ccccc1` [CP-96345]: the “Change in heart rate” value is listed as 7.

A further test relates to Mustela putorius furo. Kind of test: Effect on heart rate of substance P antagonist was determined as change heart rate in the anesthetized ferret at 1 mg/Kg intravenous bolus. In kind it is functional.
Details: not given
The essentials: as §1
As to `O=C(CCc1cc(C(F)(F)F)cc(C(F)(F)F)c1)[C@H](Cc1c[nH]c2ccccc12)NC(=O)C12CCN(CC1)CC2`, the “Change in heart rate” value is given as 1.

Take `COc1ccccc1CN[C@H]1C2CCN(CC2)[C@H]1C(c1ccccc1)c1ccccc1` [CP-96345]: the “Change in heart rate” value worked out at 21.

For the next test, the system named is Mustela putorius furo. Briefly: Maximum change in the mean arterial blood pressure in the anesthetized ferret of substance P at 3 mg/Kg intravenous bolus. It is filed as functional.
Details: not given
The essentials:
(§3)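 Ferrets were anesthetized with sodium pentobarbitone (40 mg/kg ip), maintained with sodium barbitalone (300 mg/kg ip), tracheally cannulated and ventilated with room air. Blood pressure was recorded via the femoral artery. Rising cumulative iv bolus doses (vehicle: distilled water, 1 mL/kg, or PEG, 0.5 mL/kg) went in via the femoral vein, with vehicle controls. Maximum change in mean arterial pressure is mean ± SD, n≥3.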
`O=C(CCc1cc(C(F)(F)F)cc(C(F)(F)F)c1)[C@H](Cc1c[nH]c2ccccc12)NC(=O)C12CCN(CC1)CC2` had an MABP of 34.

For a further test, the system named is Mustela putorius furo. Kind of test: Maximum change in the mean arterial blood pressure in the anesthetized ferret of substane P at 0.1 mg/Kg intravenous bolus. It is filed as functional.
Details: not given
The essentials: as §2
With `COc1ccccc1CN[C@H]1C2CCN(CC2)[C@H]1C(c1ccccc1)c1ccccc1` [CP-96345], the MABP amounted to 11.

The next test has as its system Cavia porcellus. Briefly: Inhibition of substance P-induced dermal plasma extravasation in the guinea pig 1 hr after oral dose. It is filed as functional. The note with it: PIG1, Plasma, read-out: ID50 (the source's name). In short, it runs like this: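 Guinea pigs were dosed orally 1 h before 0.5 pmol substance P was injected into the dorsal skin. Evans blue was given iv before the challenge. Plasma leakage was quantified from dye levels in the skin around the injection sites, and ID50 was expressed in mg/kg.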
`O=C(Cc1ccncc1)N[C@@H](Cc1c[nH]c2ccccc12)C(=O)CCc1cc(C(F)(F)F)cc(C(F)(F)F)c1`: the ED50 turned out to be 1.9 mg/kg.

With `O=C(CCc1cc(C(F)(F)F)cc(C(F)(F)F)c1)[C@H](Cc1c[nH]c2ccccc12)NC(=O)C12CCN(CC1)CC2`, the ED50 came out at 1.8 mg/kg.

On to `CN(C)CCC(=O)N[C@@H](Cc1c[nH]c2ccccc12)C(=O)CCc1cc(C(F)(F)F)cc(C(F)(F)F)c1`, for which the ED50 worked out at 10 mg/kg.

As to `CN(C)CCCC(=O)N[C@@H](Cc1c[nH]c2ccccc12)C(=O)CCc1cc(C(F)(F)F)cc(C(F)(F)F)c1`, the ED50 is 4 mg/kg.

In the case of `COc1ccccc1CN[C@H]1CCCN[C@H]1c1ccccc1` [CP-99994], the ED50 was found to be 1.6 mg/kg.

The test system of the next test is Mustela putorius furo. Briefly: Maximum change in the mean arterial blood pressure in the anesthetized ferret of substane P at 3 mg/Kg intravenous bolus.
Details: not given
It is filed as functional. In short, it runs like this:
as §2
In turn, `COc1ccccc1CN[C@H]1C2CCN(CC2)[C@H]1C(c1ccccc1)c1ccccc1` [CP-96345] displayed an MABP of 63.

A further test deals with Mustela putorius furo. Briefly: Maximum change in the mean arterial blood pressure in the anesthetized ferret of substance P at 0.3 mg/Kg intravenous bolus. It is filed as functional.
Details: not given
In short, it runs like this:
as §2
`O=C(CCc1cc(C(F)(F)F)cc(C(F)(F)F)c1)[C@H](Cc1c[nH]c2ccccc12)NC(=O)C12CCN(CC1)CC2`: the MABP is 4.

In the case of `COc1ccccc1CN[C@H]1CCCN[C@H]1c1ccccc1` [CP-99994], the MABP worked out at 13.

The test system of another test is Mustela putorius furo. Kind of test: Maximum change in the mean arterial blood pressure in the anesthetized ferret of substance P at 1 mg/Kg intravenous bolus. It is filed as functional.
Details: not given
In short, it runs like this:
as §3
For `O=C(Cc1ccncc1)N[C@@H](Cc1c[nH]c2ccccc12)C(=O)CCc1cc(C(F)(F)F)cc(C(F)(F)F)c1`, the MABP is -20.

In turn, `O=C(CCc1cc(C(F)(F)F)cc(C(F)(F)F)c1)[C@H](Cc1c[nH]c2ccccc12)NC(=O)C12CCN(CC1)CC2` showed an MABP of 18.

Regarding `COc1ccccc1CN[C@H]1CCCN[C@H]1c1ccccc1` [CP-99994], the MABP was 12.

By IC50 is commonly meant the concentration needed to halve the response being measured.
